Test results as given in ChEMBL document CHEMBL4699454, “Mechanistic insights into the activation of ester prodrugs of 666-15” (Bioorg Med Chem Lett, 2020).

Columns and labels:
[1] = Aqueous solubility of the compound in distilled de-ionized water; type: physicochemical
[2] = Ratio of GI50 for human MDA-MB-231 cells to GI50 for human MDA-MB-468 cells assessed as cell growth inhibition measured after 72 hrs by MTT assay; type: functional
[3] = test system: MDA-MB-231; assay: Antiproliferative activity against human MDA-MB-231 cells assessed as inhibition of cell growth incubated for 72 hrs by MTT assay; type: functional
In short: (§1)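 MTT viability read-out after 72 h exposure of TNBC cells to increasing compound concentrations. GI50 = concentration giving 50% growth inhibition; mean ± SD from at least two independent experiments run in duplicate. Stocks of the ester prodrugs prepared in DMF, parent compound stocks in DMSO.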

[4] = Inhibition of CREB (unknown origin) expressed in HEK293T cells transfected with pCRE-RLuc assessed as inhibition of forskolin-induced CREB transcription activity by luciferase reporter gene assay; type: cell-based; conditions: Homo sapiens, HEK-293T
In short: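 HEK293T cells transiently transfected with pCRE-RLuc (Renilla luciferase under CREB control), treated with graded compound concentrations, then stimulated with forskolin to raise CREB phosphorylation; luciferase signal read. IC50 = concentration halving reporter transcription; mean ± SD of at least two experiments in triplicate. Prodrug stocks in DMF, parent in DMSO.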

[5] = test system: MDA-MB-468; assay: Antiproliferative activity against human MDA-MB-468 cells assessed as inhibition of cell growth incubated for 72 hrs by MTT assay; type: functional; in short: as §1
[6] = Stability of the compound in DMSO; type: physicochemical
[7] = Stability of the compound in DMEM at 200 uM incubated for 5 to 30 mins in presence of 10% FBS by HPLC analysis; conditions: time min 5-30
In short: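 Compound at 200 μM incubated in DMEM with 10% FBS at 37 °C; aliquots withdrawn at various time points and analysed by HPLC, peaks assigned by comparison with authentic reference samples.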

SMILES: Cl.NCCCOc1cc2ccccc2cc1C(=O)NCCOc1cc2ccccc2cc1C(=O)Nc1ccc(Cl)cc1O
- solubility [1]: < 0.5 mg/mL

SMILES: NCCCOc1cc2ccccc2cc1C(=O)Oc1cc(Cl)ccc1NC(=O)c1cc2ccccc2cc1OCCN
- Ratio IC50 [2]: 10
- GI50 [3]: 540 nM
- IC50 [4]: 260 nM
- GI50 [5]: 45 nM
- Stabilty [6]: Unstable

SMILES: Cl.Cl.NCCCOc1cc2ccccc2cc1C(=O)Nc1ccc(Cl)cc1OC(=O)c1cc2ccccc2cc1OCCN
- Stability [7]: Unstable
- Ratio IC50 [2]: 10
- solubility [1]: > 100 mg/mL
- GI50 [3]: 670 nM
- IC50 [4]: 250 nM
- GI50 [5]: 32 nM
- Stabilty [6]: Unstable
